# From ChEMBL document CHEMBL1141317, “Pavietin, a coumarin from Aesculus pavia with antifungal activity” (2007)
# Assays:
# Alternaria dianthi [1] = experiment: Antifungal activity against Alternaria dianthi assessed as mycelial growth at 200 umol/L by filter disk method relative to control; type: functional; details: in the assay text read “by incorporation into growth medium” for “by filter disk method”
# How it was run: (§1)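 Agar-incorporation assay rather than disk. Compound in a few drops of DMSO, ultrafiltered and added to autoclaved, still-molten PDA at 50, 100 or 200 μmol L⁻¹. 1 cm mycelial plugs inoculated, 40 dishes per treatment per species. Grown 3 days at 22 °C in darkness. Mycelial growth expressed as % of DMSO-only controls (100%). Student–Neumann–Keuls test, p = 0.05.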
# Alternaria dianthi [2] = experiment: Antifungal activity against Alternaria dianthi assessed as mycelial growth at 100 umol/L by filter disk method relative to control; type: functional; details: in the assay text read “by incorporation into growth medium” for “by filter disk method”; how it was run: as §1
# Alternaria dianthi [3] = experiment: Antifungal activity against Alternaria dianthi assessed as mycelial growth at 50 umol/L by filter disk method relative to control; type: functional; details: in the assay text read “by incorporation into growth medium” for “by filter disk method”; how it was run: as §1
# Guignardia aesculi [4] = experiment: Antifungal activity against Guignardia aesculi assessed as mycelial growth at 15 mg/disk by filter disk method relative to control; type: functional
# How it was run: (§2)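 Compound dissolved in a few drops of absolute EtOH and loaded onto 5 mm paper disks at 0.15, 1.5 or 15 mg per disk. Disks placed on PDA in 12 cm Petri dishes, 30 dishes per treatment per species. Inhibition zones measured in mm after 3 days at 27 °C. EtOH-only disk as control. Growth given as % of control (100%). Student–Neumann–Keuls test, p = 0.05.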
# Guignardia aesculi [5] = experiment: Antifungal activity against Guignardia aesculi assessed as mycelial growth at 0.15 mg/disk by filter disk method relative to control; type: functional; how it was run: as §2
# Guignardia aesculi [6] = experiment: Antifungal activity against Guignardia aesculi assessed as mycelial growth at 1.5 mg/disk by filter disk method relative to control; type: functional; how it was run: as §2
# Globisporangium ultimum [7] = experiment: Antifungal activity against Pythium ultimum assessed as mycelial growth at 0.15 mg/disk by filter disk method relative to control; type: functional; how it was run: as §2
# Globisporangium ultimum [8] = experiment: Antifungal activity against Pythium ultimum assessed as mycelial growth at 1.5 mg/disk by filter disk method relative to control; type: functional; how it was run: as §2
# Globisporangium ultimum [9] = experiment: Antifungal activity against Pythium ultimum assessed as mycelial growth at 15 mg/disk by filter disk method relative to control; type: functional; how it was run: as §2
# Alternaria alternata [10] = experiment: Antifungal activity against Alternaria alternata assessed as mycelial growth at 50 umol/L by filter disk method relative to control; type: functional; details: in the assay text read “by incorporation into growth medium” for “by filter disk method”; how it was run: as §1
# Alternaria alternata [11] = experiment: Antifungal activity against Alternaria alternata assessed as mycelial growth at 100 umol/L by filter disk method relative to control; type: functional; details: in the assay text read “by incorporation into growth medium” for “by filter disk method”; how it was run: as §1
# Alternaria alternata [12] = experiment: Antifungal activity against Alternaria alternata assessed as mycelial growth at 200 umol/L by filter disk method relative to control; type: functional; details: in the assay text read “by incorporation into growth medium” for “by filter disk method”; how it was run: as §1
# Aspergillus niger [13] = experiment: Antifungal activity against Aspergillus niger assessed as mycelial growth at 50 umol/L by filter disk method relative to control; type: functional; details: in the assay text read “by incorporation into growth medium” for “by filter disk method”; how it was run: as §1
# Aspergillus niger [14] = experiment: Antifungal activity against Aspergillus niger assessed as mycelial growth at 100 umol/L by filter disk method relative to control; type: functional; details: in the assay text read “by incorporation into growth medium” for “by filter disk method”; how it was run: as §1
# Aspergillus niger [15] = experiment: Antifungal activity against Aspergillus niger assessed as mycelial growth at 200 umol/L by filter disk method relative to control; type: functional; details: in the assay text read “by incorporation into growth medium” for “by filter disk method”; how it was run: as §1
# Botrytis [16] = experiment: Antifungal activity against Botrytis cinerea assessed as mycelial growth at 50 umol/L by filter disk method relative to control; type: functional; details: in the assay text read “by incorporation into PDA growth medium” for “by filter disk method”; how it was run: as §1
# Botrytis [17] = experiment: Antifungal activity against Botrytis cinerea assessed as mycelial growth at 100 umol/L by filter disk method relative to control; type: functional; details: in the assay text read “by incorporation into PDA growth medium” for “by filter disk method”; how it was run: as §1
# Botrytis [18] = experiment: Antifungal activity against Botrytis cinerea assessed as mycelial growth at 200 umol/L by filter disk method relative to control; type: functional; details: in the assay text read “by incorporation into PDA growth medium” for “by filter disk method”; how it was run: as §1
# Fulvia fulva [19] = experiment: Antifungal activity against Cladosporium fulvum assessed as mycelial growth at 50 umol/L by filter disk method relative to control; type: functional; details: in the assay text read “by incorporation into PDA growth medium” for “by filter disk method”; how it was run: as §1
# Fulvia fulva [20] = experiment: Antifungal activity against Cladosporium fulvum assessed as mycelial growth at 100 umol/L by filter disk method relative to control; type: functional; details: in the assay text read “by incorporation into PDA growth medium” for “by filter disk method”; how it was run: as §1
# Fulvia fulva [21] = experiment: Antifungal activity against Cladosporium fulvum assessed as mycelial growth at 200 umol/L […] relative to control; type: functional; how it was run: as §1
# [22] = Antifungal activity against Fusarium oxysporum dianthi assessed as mycelial growth at 50 umol/L […] relative to control; type: functional; details: Fusarium oxysporum f. sp. dianthi; how it was run: as §1
# [23] = tested on: Fusarium oxysporum f. sp. dianthi; experiment: Antifungal activity against Fusarium oxysporum dianthi assessed as mycelial growth at 100 umol/L by […] relative to control; type: functional; how it was run: as §1
# [24] = tested on: Fusarium oxysporum f. sp. dianthi; experiment: Antifungal activity against Fusarium oxysporum dianthi assessed as mycelial growth at 200 umol/L by […] relative to control; type: functional; how it was run: as §1
# Guignardia aesculi [25] = experiment: Antifungal activity against Guignardia aesculi assessed as mycelial growth at 50 umol/L by […] relative to control; type: functional; how it was run: as §1
# Guignardia aesculi [26] = experiment: Antifungal activity against Guignardia aesculi assessed as mycelial growth at 100 umol/L by filter disk method relative to control; type: functional; details: in the assay text read “by incorporation into the growth medium” for “by filter disk method”; how it was run: as §1
# Guignardia aesculi [27] = experiment: Antifungal activity against Guignardia aesculi assessed as mycelial growth at 200 umol/L by filter disk method relative to control; type: functional; details: in the assay text read “by incorporation into growth medium” for “by filter disk method”; how it was run: as §1
# Penicillium expansum [28] = experiment: Antifungal activity against Penicillium expansum assessed as mycelial growth at 50 umol/L […] relative to control; type: functional; how it was run: as §1
# Penicillium expansum [29] = experiment: Antifungal activity against Penicillium expansum assessed as mycelial growth at 100 umol/L […] relative to control; type: functional; how it was run: as §1
# Penicillium expansum [30] = experiment: Antifungal activity against Penicillium expansum assessed as mycelial growth at 200 umol/L […] relative to control; type: functional; how it was run: as §1
# Polyporus [31] = experiment: Antifungal activity against Polyporus marginatus assessed as mycelial growth at 50 umol/L by filter disk method relative to control; type: functional; details: in the assay text read “by incorporation into growth medium” for “by filter disk method”; how it was run: as §1
# Polyporus [32] = experiment: Antifungal activity against Polyporus marginatus assessed as mycelial growth at 100 umol/L by filter disk method relative to control; type: functional; details: in the assay text read “by incorporation into growth medium” for “by filter disk method”; how it was run: as §1
# [33] = Antifungal activity against Polyporus marginatus assessed as mycelial growth at 200 umol/L by filter disk method relative to control; type: functional; details: in the assay text read “by incorporation into growth medium” for “by filter disk method”; how it was run: as §1
# Rhizopus stolonifer [34] = experiment: Antifungal activity against Rhizopus stolonifer assessed as mycelial growth at 50 umol/L by […] relative to control; type: functional; how it was run: as §1
# [35] = Antifungal activity against Rhizopus stolonifer assessed as mycelial growth at 100 umol/L […] relative to control; type: functional; how it was run: as §1
# Rhizopus stolonifer [36] = experiment: Antifungal activity against Rhizopus stolonifer assessed as mycelial growth at 200 umol/L […] relative to control; type: functional; how it was run: as §1
# Trichoderma viride [37] = experiment: Antifungal activity against Trichoderma viride assessed as mycelial growth at 50 umol/L by filter disk method relative to control; type: functional; details: in the assay text read “by incorporation into growth medium” for “by filter disk method”; how it was run: as §1
# Trichoderma viride [38] = experiment: Antifungal activity against Trichoderma viride assessed as mycelial growth at 100 umol/L by filter disk method relative to control; type: functional; details: in the assay text read “by incorporation into growth medium” for “by filter disk method”; how it was run: as §1
# Trichoderma viride [39] = experiment: Antifungal activity against Trichoderma viride assessed as mycelial growth at 200 umol/L by filter disk method relative to control; type: functional; details: in the assay text read “by incorporation into growth medium” for “by filter disk method”; how it was run: as §1
# Fusarium basilici [40] = experiment: Antifungal activity against Fusarium basilici assessed as mycelial growth at 15 mg/disk by filter disk method relative to control
# Fusarium basilici [41] = experiment: Antifungal activity against Fusarium basilici assessed as mycelial growth at 1.5 mg/disk by filter disk method relative to control
# Fusarium basilici [42] = experiment: Antifungal activity against Fusarium basilici assessed as mycelial growth at 0.15 mg/disk by filter disk method relative to control
smiles,measurement,setting,value
CC[C@@H](CO)COc1cc2c(C)cc(=O)oc2cc1O [PAVIETIN],Activity,Alternaria dianthi [1],64.9%
same,Activity,Alternaria dianthi [2],77%
same,Activity,Alternaria dianthi [3],89.5%
same,Activity,Guignardia aesculi [4],33.8%
same,Activity,Guignardia aesculi [5],85.3%
same,Activity,Guignardia aesculi [6],64%
same,Activity,Globisporangium ultimum [7],88.4%
same,Activity,Globisporangium ultimum [8],81.6%
same,Activity,Globisporangium ultimum [9],78%
same,Activity,Alternaria alternata [10],86.8%
same,Activity,Alternaria alternata [11],80.2%
same,Activity,Alternaria alternata [12],58.5%
same,Activity,Aspergillus niger [13],73.2%
same,Activity,Aspergillus niger [14],68.6%
same,Activity,Aspergillus niger [15],50%
same,Activity,Botrytis [16],78.8%
same,Activity,Botrytis [17],64.6%
same,Activity,Botrytis [18],51.4%
same,Activity,Fulvia fulva [19],88.6%
same,Activity,Fulvia fulva [20],78.3%
same,Activity,Fulvia fulva [21],60.8%
same,Activity,[22],91.8%
same,Activity,[23],83.3%
same,Activity,[24],66.9%
same,Activity,Guignardia aesculi [25],84.6%
same,Activity,Guignardia aesculi [26],46.5%
same,Activity,Guignardia aesculi [27],20.7%
same,Activity,Penicillium expansum [28],68.8%
same,Activity,Penicillium expansum [29],48.4%
same,Activity,Penicillium expansum [30],29.9%
same,Activity,Polyporus [31],93.6%
same,Activity,Polyporus [32],86.2%
same,Activity,[33],76.1%
same,Activity,Rhizopus stolonifer [34],82%
same,Activity,[35],71.3%
same,Activity,Rhizopus stolonifer [36],68.1%
same,Activity,Trichoderma viride [37],78.8%
same,Activity,Trichoderma viride [38],70.4%
same,Activity,Trichoderma viride [39],61.5%
same,Activity,Fusarium basilici [40],59%
same,Activity,Fusarium basilici [41],76.4%
same,Activity,Fusarium basilici [42],87.8%
